ChEMBL document CHEMBL3758165, “In vitro interactions between anidulafungin and nonsteroidal anti-inflammatory drugs on biofilms of Candida spp” (2016)

How the values were obtained:
Format in all cases: functional
Candida albicans [1] = assay: Potentiation of anidulafungin-induced antibiofilm activity against Candida albicans ATCC 90028 at 0.1 uM to 100 mM after 48 hrs by XTT reduction assay relative to control; set-up: scale not given: the % may be the effect or the level left
Method in brief: (§1)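 Biofilms grown on sterilized PVC disks: 1·10^6 cfu/ml Candida cells adhered for 1.5 h at 37 °C with shaking, washed with PBS, then matured 48 h at 37 °C in RPMI 1640 (MOPS, pH 7). Preformed biofilms were washed and exposed to drug, alone or in two-dimensional checkerboard combination, in RPMI 1640 for 24 h at 37 °C on a rocker.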

Candida albicans [2] = assay: Antibiofilm activity against Candida albicans ATCC 10231 assessed as fractional inhibitory concentration by two dimensional checkerboard dilution method in presence of anidulafungin
Method in brief: (§2)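 Biofilms grown on PVC disks: 1·10^6 cfu/ml in RPMI 1640 (MOPS, pH 7), 1.5 h adhesion at 37 °C with shaking, PBS wash, 48 h maturation at 37 °C. Preformed biofilms exposed 24 h at 37 °C to anidulafungin/NSAID checkerboard combinations in RPMI. XTT-menadione reduction read at 490 nm. SMIC = 50% metabolic reduction versus drug-free control. Triplicate runs on different days; FIC index calculated.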

[3] = system: Meyerozyma guilliermondii; assay: Antibiofilm activity against Candida guilliermondii ATCC 6260 assessed as fractional inhibitory concentration by two dimensional checkerboard dilution method in presence of anidulafungin; method in brief: as §2
[4] = system: Meyerozyma guilliermondii; assay: Antibiofilm activity against Candida guilliermondii a410 by two dimensional checkerboard dilution method in presence of anidulafungin; method in brief: as §1
[5] = system: Meyerozyma guilliermondii; assay: Antibiofilm activity against Candida guilliermondii ATCC 6260 by two dimensional checkerboard dilution method; method in brief: as §1
Nakaseomyces glabratus [6] = assay: Potentiation of anidulafungin-induced antibiofilm activity against Candida glabrata ATCC 15126 at 0.1 uM to 100 mM after 48 hrs by XTT reduction assay relative to control; set-up: scale not given: the % may be the effect or the level left; method in brief: as §1
[7] = system: Meyerozyma guilliermondii; assay: Antibiofilm activity against Candida guilliermondii a83 by two dimensional checkerboard dilution method in presence of anidulafungin; method in brief: as §1
Candida albicans [8] = assay: Potentiation of anidulafungin-induced antibiofilm activity against Candida albicans ATCC 24433 assessed as anidulafungin-fractional inhibitory concentration index by two dimensional checkerboard dilution method; method in brief: as §2
Candida albicans [9] = assay: Antibiofilm activity against Candida albicans ATCC 24433 by two dimensional checkerboard dilution method in presence of anidulafungin; method in brief: as §1
[10] = system: Meyerozyma guilliermondii; assay: Potentiation of anidulafungin-induced antibiofilm activity against Candida guilliermondii a83 at 0.1 uM to 100 mM after 48 hrs by XTT reduction assay relative to control; set-up: scale not given: the % may be the effect or the level left; method in brief: as §1
[11] = system: Meyerozyma guilliermondii; assay: Potentiation of anidulafungin-induced antibiofilm activity against Candida guilliermondii a83 assessed as anidulafungin-fractional inhibitory concentration index by two dimensional checkerboard dilution method; method in brief: as §2
[12] = system: Meyerozyma guilliermondii; assay: Potentiation of anidulafungin-induced antibiofilm activity against Candida guilliermondii ATCC 6260 assessed as anidulafungin-fractional inhibitory concentration index by two dimensional checkerboard dilution method; method in brief: as §2
[13] = system: Meyerozyma guilliermondii; assay: Antibiofilm activity against Candida guilliermondii a410 assessed as fractional inhibitory concentration by two dimensional checkerboard dilution method in presence of anidulafungin; method in brief: as §2
Candida albicans [14] = assay: Potentiation of anidulafungin-induced antibiofilm activity against Candida albicans ATCC 10231 assessed as anidulafungin-fractional inhibitory concentration index by two dimensional checkerboard dilution method; method in brief: as §2
Candida albicans [15] = assay: Antibiofilm activity against Candida albicans ATCC 90028 by two dimensional checkerboard dilution method; method in brief: as §1
[16] = system: Meyerozyma guilliermondii; assay: Antibiofilm activity against Candida guilliermondii ATCC 6260 by two dimensional checkerboard dilution method in presence of anidulafungin; method in brief: as §1
Candida albicans [17] = assay: Potentiation of anidulafungin-induced antibiofilm activity against Candida albicans ATCC 10231 at 0.1 uM to 100 mM after 48 hrs by XTT reduction assay relative to control; set-up: scale not given: the % may be the effect or the level left; method in brief: as §1
Candida albicans [18] = assay: Potentiation of anidulafungin-induced antibiofilm activity against Candida albicans ATCC 24433 at 0.1 uM to 100 mM after 48 hrs by XTT reduction assay relative to control; set-up: scale not given: the % may be the effect or the level left; method in brief: as §1
Candida albicans [19] = assay: Potentiation of anidulafungin-induced antibiofilm activity against Candida albicans ATCC 90028 assessed as anidulafungin-fractional inhibitory concentration index by two dimensional checkerboard dilution method; method in brief: as §2
[20] = system: Meyerozyma guilliermondii; assay: Antibiofilm activity against Candida guilliermondii a83 assessed as fractional inhibitory concentration by two dimensional checkerboard dilution method in presence of anidulafungin; method in brief: as §2
Nakaseomyces glabratus [21] = assay: Potentiation of anidulafungin-induced antibiofilm activity against Candida glabrata 18a10 assessed as anidulafungin-fractional inhibitory concentration index by two dimensional checkerboard dilution method; method in brief: as §2
Candida albicans [22] = assay: Potentiation of anidulafungin-induced antibiofilm activity against Candida albicans 17a18 assessed as anidulafungin-fractional inhibitory concentration index by two dimensional checkerboard dilution method; method in brief: as §2
Candida albicans [23] = assay: Potentiation of anidulafungin-induced antibiofilm activity against Candida albicans 17a18 at 0.1 uM to 100 mM after 48 hrs by XTT reduction assay relative to control; set-up: scale not given: the % may be the effect or the level left; method in brief: as §1
Nakaseomyces glabratus [24] = assay: Potentiation of anidulafungin-induced antibiofilm activity against Candida glabrata 18a10 at 0.1 uM to 100 mM after 48 hrs by XTT reduction assay relative to control; set-up: scale not given: the % may be the effect or the level left; method in brief: as §1
Candida albicans [25] = assay: Antibiofilm activity against Candida albicans ATCC 10231 by two dimensional checkerboard dilution method in presence of anidulafungin; method in brief: as §1
Nakaseomyces glabratus [26] = assay: Antibiofilm activity against Candida glabrata 18a10 by two dimensional checkerboard dilution method in presence of anidulafungin; method in brief: as §1
Candida albicans [27] = assay: Antibiofilm activity against Candida albicans ATCC 24433 by two dimensional checkerboard dilution method; method in brief: as §1
[28] = system: Meyerozyma guilliermondii; assay: Potentiation of anidulafungin-induced antibiofilm activity against Candida guilliermondii a410 at 0.1 uM to 100 mM after 48 hrs by XTT reduction assay relative to control; set-up: scale not given: the % may be the effect or the level left; method in brief: as §1
Nakaseomyces glabratus [29] = assay: Antibiofilm activity against Candida glabrata ATCC 15126 at 0.1 uM to 100 mM after 48 hrs by XTT reduction assay relative to control; set-up: scale not given: the % may be the effect or the level left; method in brief: as §1
Candida albicans [30] = assay: Antibiofilm activity against Candida albicans ATCC 90028 assessed as fractional inhibitory concentration by two dimensional checkerboard dilution method in presence of anidulafungin; method in brief: as §2
Nakaseomyces glabratus [31] = assay: Antibiofilm activity against Candida glabrata 18a10 at 0.1 uM to 100 mM after 48 hrs by XTT reduction assay relative to control; set-up: scale not given: the % may be the effect or the level left; method in brief: as §1
[32] = system: Meyerozyma guilliermondii; assay: Antibiofilm activity against Candida guilliermondii a410 by two dimensional checkerboard dilution method; method in brief: as §1
Candida albicans [33] = assay: Antibiofilm activity against Candida albicans ATCC 24433 assessed as fractional inhibitory concentration by two dimensional checkerboard dilution method in presence of anidulafungin; method in brief: as §2
Candida albicans [34] = assay: Antibiofilm activity against Candida albicans 17a18 at 0.1 uM to 100 mM after 48 hrs by XTT reduction assay relative to control; set-up: scale not given: the % may be the effect or the level left; method in brief: as §1
Nakaseomyces glabratus [35] = assay: Antibiofilm activity against Candida glabrata 18a10 assessed as fractional inhibitory concentration by two dimensional checkerboard dilution method in presence of anidulafungin; method in brief: as §2
Nakaseomyces glabratus [36] = assay: Antibiofilm activity against Candida glabrata ATCC 15126 by two dimensional checkerboard dilution method; method in brief: as §1
Nakaseomyces glabratus [37] = assay: Potentiation of anidulafungin-induced antibiofilm activity against Candida glabrata ATCC 15126 assessed as anidulafungin-fractional inhibitory concentration index by two dimensional checkerboard dilution method; method in brief: as §2
[38] = system: Meyerozyma guilliermondii; assay: Potentiation of anidulafungin-induced antibiofilm activity against Candida guilliermondii ATCC 6260 at 0.1 uM to 100 mM after 48 hrs by XTT reduction assay relative to control; set-up: scale not given: the % may be the effect or the level left; method in brief: as §1

| SMILES | Activity (Candida albicans [1]) [%] | Ratio (Candida albicans [2]) | Ratio [3] | MIC [4] [µM] | MIC [5] | Activity (Nakaseomyces glabratus [6]) [%] | MIC [7] [µM] | fractional inhibitory concentration index (FICI) (Candida albicans [8]) | MIC (Candida albicans [9]) [µM] | Activity [10] [%] | fractional inhibitory concentration index (FICI) [11] | fractional inhibitory concentration index (FICI) [12] | Ratio [13] | fractional inhibitory concentration index (FICI) (Candida albicans [14]) | MIC (Candida albicans [15]) | MIC [16] [µM] | Activity (Candida albicans [17]) [%] | MIC (Candida albicans [27]) | MIC [32] | MIC (Nakaseomyces glabratus [36]) | further results |
| --- | --- | --- | --- | --- | --- | --- | --- | --- | --- | --- | --- | --- | --- | --- | --- | --- | --- | --- | --- | --- | --- |
| CC(C)Cc1ccc(C(C)C(=O)O)cc1 (centres undefined) [IBUPROFEN] | 61.43 | 0.05 | 0.1 | 20 | 200 µM | 57.46 | 40 | 0.3 | 1000 | 52.11 | 0.25 | 0.3 | 0.1 | 0.25 | 1000 µM | 20 | 59.51 | 1000 µM | 200 µM | 200 µM | Activity (Candida albicans [18]): 60.14%; fractional inhibitory concentration index (FICI) (Candida albicans [19]): 0.3; Ratio [20]: 0.2; fractional inhibitory concentration index (FICI) (Nakaseomyces glabratus [21]): 0.25; fractional inhibitory concentration index (FICI) (Candida albicans [22]): 0.25; Activity (Candida albicans [23]): 64.22%; Activity (Nakaseomyces glabratus [24]): 62.33%; MIC (Candida albicans [25]): 50 µM; MIC (Nakaseomyces glabratus [26]): 40 µM; Activity [28]: 51.31%; Activity (Nakaseomyces glabratus [29]): 57.23%; Ratio (Candida albicans [30]): 0.1; Activity (Nakaseomyces glabratus [31]): 53.44%; Ratio (Candida albicans [33]): 0.1; Activity (Candida albicans [34]): 24.51%; Ratio (Nakaseomyces glabratus [35]): 0.2; fractional inhibitory concentration index (FICI) (Nakaseomyces glabratus [37]): 0.25; Activity [38]: 53.32% |
| CC(=O)Oc1ccccc1C(=O)O [ASPIRIN] | 57.84 | 0.05 | 0.1 | 100 | 1000 µM | 49.78 | 10 | 0.15 | 100 | 45.32 | 0.1 | 0.15 | 0.1 | 0.1 | 1000 µM | 100 | 82.81 | 1000 µM | 1000 µM | 200 µM | Activity (Candida albicans [18]): 56.14%; fractional inhibitory concentration index (FICI) (Candida albicans [19]): 0.1; Ratio [20]: 0.05; fractional inhibitory concentration index (FICI) (Nakaseomyces glabratus [21]): 0.1; fractional inhibitory concentration index (FICI) (Candida albicans [22]): 0.1; Activity (Candida albicans [23]): 51.74%; Activity (Nakaseomyces glabratus [24]): 48.58%; MIC (Candida albicans [25]): 10 µM; MIC (Nakaseomyces glabratus [26]): 10 µM; Activity [28]: 41.54%; Activity (Nakaseomyces glabratus [29]): 29.02%; Ratio (Candida albicans [30]): 0.05; Activity (Nakaseomyces glabratus [31]): 32.32%; Ratio (Candida albicans [33]): 0.1; Activity (Candida albicans [34]): 46.55%; Ratio (Nakaseomyces glabratus [35]): 0.05; fractional inhibitory concentration index (FICI) (Nakaseomyces glabratus [37]): 0.1; Activity [38]: 50.37% |
| O=C([O-])Cc1ccccc1Nc1c(Cl)cccc1Cl.[Na+] [DICLOFENAC SODIUM] | 71.04 | 0.05 | 0.4 | 40000 | 100000 µM | 65.96 | 20000 | 0.1 | 5000 | 55.64 | 0.3 | 0.45 | 0.4 | 0.1 | 100000 µM | 40000 | 66.15 | 100000 µM | 100000 µM | 100000 µM | Activity (Candida albicans [18]): 65.24%; fractional inhibitory concentration index (FICI) (Candida albicans [19]): 0.1; Ratio [20]: 0.2; fractional inhibitory concentration index (FICI) (Nakaseomyces glabratus [21]): 0.3; fractional inhibitory concentration index (FICI) (Candida albicans [22]): 0.1; Activity (Candida albicans [23]): 64.25%; Activity (Nakaseomyces glabratus [24]): 58.66%; MIC (Candida albicans [25]): 5000 µM; MIC (Nakaseomyces glabratus [26]): 20000 µM; Activity [28]: 54.28%; Activity (Nakaseomyces glabratus [29]): 54.44%; Ratio (Candida albicans [30]): 0.05; Activity (Nakaseomyces glabratus [31]): 44.54%; Ratio (Candida albicans [33]): 0.05; Activity (Candida albicans [34]): 55.33%; Ratio (Nakaseomyces glabratus [35]): 0.2; fractional inhibitory concentration index (FICI) (Nakaseomyces glabratus [37]): 0.3; Activity [38]: 57.69% |
| CCCCCOc1ccc(-c2ccc(-c3ccc(C(=O)N[C@@H]4C[C@@H](O)[C@@H](O)NC(=O)[C@@H]5[C@@H](O)[C@@H](C)CN5C(=O)[C@H]([C@@H](C)O)NC(=O)[C@H]([C@H](O)[C@@H](O)c5ccc(O)cc5)NC(=O)[C@@H]5C[C@@H](O)CN5C(=O)[C@H]([C@H](C)O)NC4=O)cc3)cc2)cc1 | – | – | – | – | 2 µg/mL | – | – | – | – | – | – | – | – | – | 2 µg/mL | – | – | 2 µg/mL | 2 µg/mL | 2 µg/mL | – |
